pIC50: −log10 of the molar value.
Tests used:
[1] = target: T1, cGMP-specific 3',5'-cyclic phosphodiesterase (Homo sapiens, UniProt O76074); assay: Inhibition of human recombinant PDE5 after 30 mins by fluorescence polarization assay
Procedure, shortened: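 Recombinant human PDE5A at 12.5 units/mL was preincubated 30 min with compound or vehicle. Then 50 nM TAMRA-cGMP was added and the mix incubated 1.5 h at 30 °C. IMAP binding reagent was added for 30 min at 30 °C and fluorescence polarization read. IC50 came from a 10-concentration series in quadruplicate, fitted to a four-parameter logistic.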

[2] = target: T1, cGMP-specific 3',5'-cyclic phosphodiesterase; assay: Inhibition of human recombinant PDE5 at 10 uM after 30 mins by fluorescence polarization assay
MDA-MB-231 [3] = assay: Growth inhibition of human MDA-MB-231 cells at 10 uM after 72 hrs by luminescence assay; assay type: functional; conditions: MDA-MB-231, 72 h
MDA-MB-231 [4] = assay: Growth inhibition of human MDA-MB-231 cells after 72 hrs by luminescence assay; assay type: functional, cell-based; conditions: MDA-MB-231, 72 h
Procedure, shortened: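 MDA-MB-231 cells grown in RPMI 1640 with 5% FBS, 2 mM glutamine and antibiotics at 37 °C, 5% CO2. Cells were harvested at 70–90% confluence, used only if viability >95%, and seeded at 5000 cells/well. Dosing followed 18–24 h later, with final DMSO 0.1%. Viability was read after 72 h by CellTiter-Glo luminescence. IC50 came from eight concentrations in quadruplicate, fitted to a four-parameter logistic.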

pIC50 [1]	inhibition [2]	pIC50 (MDA-MB-231 [4])	Compound	inhibition at 10 µM (MDA-MB-231 [3])
6.57	95%		CCCCN1CC(=O)N2[C@H](c3ccc(Cl)cc3Cl)c3[nH]c4ccccc4c3C[C@@H]2C1=O	45%
6.72	94%		CC(C)(C)N1CC(=O)N2[C@H](c3ccc(Cl)cc3Cl)c3[nH]c4ccccc4c3C[C@@H]2C1=O	15%
5.95	69%	5.92	CCCCN1CC(=O)N2[C@@H](c3ccc(Cl)cc3Cl)c3[nH]c4ccccc4c3C[C@@H]2C1=O	65%
7.30	95%		CN1CC(=O)N2[C@H](c3ccc(Cl)cc3Cl)c3[nH]c4ccccc4c3C[C@@H]2C1=O	10%
5.48	67%		CCN1CC(=O)N2[C@@H](c3ccc(Cl)c(Cl)c3)c3[nH]c4ccccc4c3C[C@H]2C1=O	35%
	30%		CC(C)(C)N1CC(=O)N2[C@@H](c3ccc(Cl)c(Cl)c3)c3[nH]c4ccccc4c3C[C@@H]2C1=O	40%
	18%		CCN1C(=O)[C@H]2Cc3c([nH]c4ccccc34)[C@@H](c3c(Cl)cccc3Cl)N2C1=O	55%
7.05	90%		CCN1C(=O)[C@H]2Cc3c([nH]c4ccccc34)[C@H](c3ccc(Cl)cc3Cl)N2C1=O	54%
5.38	75%		CC(C)(C)N1C(=O)[C@@H]2Cc3c([nH]c4ccccc34)[C@H](c3ccc(Cl)cc3Cl)N2C1=O	22%
5.20	65%		CC(C)(C)N1C(=O)[C@H]2Cc3c([nH]c4ccccc34)[C@H](c3ccc(Cl)c(Cl)c3)N2C1=O	58%
	25%		CC(C)(C)N1C(=O)[C@@H]2Cc3c([nH]c4ccccc34)[C@H](c3c(Cl)cccc3Cl)N2C1=O	15%
	35%		CC(C)(C)N1CC(=O)N2[C@H](c3ccc(Cl)c(Cl)c3)c3[nH]c4ccccc4c3C[C@@H]2C1=O	36%
	37%		CCN1C(=O)[C@@H]2Cc3c([nH]c4ccccc34)[C@H](c3c(Cl)cccc3Cl)N2C1=O	52%
6.59			CC(C)(C)N1CC(=O)N2[C@H](c3ccc(Cl)cc3Cl)c3[nH]c4ccccc4c3C[C@H]2C1=O	30%
	40%		CCN1CC(=O)N2[C@H](c3c(Cl)cccc3Cl)c3[nH]c4ccccc4c3C[C@@H]2C1=O	31%
5.69	78%		CCN1CC(=O)N2[C@H](c3ccc(Cl)c(Cl)c3)c3[nH]c4ccccc4c3C[C@H]2C1=O	50%

pIC50 [1]	inhibition [2]	pIC50 (MDA-MB-231 [4])	Compound	inhibition at 10 µM (MDA-MB-231 [3])
	52%		CC(C)(C)N1C(=O)[C@H]2Cc3c([nH]c4ccccc34)[C@@H](c3c(Cl)cccc3Cl)N2C1=O	38%
7.92	88%		CC(C)(C)N1C(=O)[C@@H]2Cc3c([nH]c4ccccc34)[C@@H](c3ccc(Cl)c(Cl)c3)N2C1=O	60%
	21%		CC(C)(C)N1CC(=O)N2[C@@H](c3c(Cl)cccc3Cl)c3[nH]c4ccccc4c3C[C@H]2C1=O	20%
	28%		CCN1CC(=O)N2[C@@H](c3c(Cl)cccc3Cl)c3[nH]c4ccccc4c3C[C@H]2C1=O	24%
6.54	89%		CCCCN1CC(=O)N2[C@H](c3ccc(Cl)cc3Cl)c3[nH]c4ccccc4c3C[C@H]2C1=O	42%
5.90	85%		CC(C)(C)N1CC(=O)N2[C@H](c3ccc(Cl)c(Cl)c3)c3[nH]c4ccccc4c3C[C@H]2C1=O	50%
5.87	78%	5.59	CC(C)(C)N1CC(=O)N2[C@@H](c3ccc(Cl)cc3Cl)c3[nH]c4ccccc4c3C[C@H]2C1=O	
5.90		5.53	CC(C)(C)N1CC(=O)N2[C@@H](c3ccc(Cl)cc3Cl)c3[nH]c4ccccc4c3C[C@@H]2C1=O	
7.30	95%		CN1CC(=O)N2[C@H](c3ccc(Cl)cc3Cl)c3[nH]c4ccccc4c3C[C@H]2C1=O	23%
	21%		CC(C)(C)N1CC(=O)N2[C@H](c3c(Cl)cccc3Cl)c3[nH]c4ccccc4c3C[C@@H]2C1=O	16%
6.00	85%		CCN1CC(=O)N2[C@@H](c3ccc(Cl)cc3Cl)c3[nH]c4ccccc4c3C[C@H]2C1=O	52%
5.87	80%		CCN1CC(=O)N2[C@H](c3ccc(Cl)c(Cl)c3)c3[nH]c4ccccc4c3C[C@@H]2C1=O	30%
	45%		CCN1CC(=O)N2[C@@H](c3ccc(Cl)c(Cl)c3)c3[nH]c4ccccc4c3C[C@@H]2C1=O	44%
6.07	85%		CCN1C(=O)[C@@H]2Cc3c([nH]c4ccccc34)[C@H](c3ccc(Cl)cc3Cl)N2C1=O	29%
8.00	95%		CCN1CC(=O)N2[C@H](c3ccc(Cl)cc3Cl)c3[nH]c4ccccc4c3C[C@H]2C1=O	20%
	35%		CC(C)(C)N1CC(=O)N2[C@@H](c3ccc(Cl)c(Cl)c3)c3[nH]c4ccccc4c3C[C@H]2C1=O	58%

Continued, molecule first:

Compound	pIC50 [1]	inhibition [2]	pIC50 (MDA-MB-231 [4])	inhibition at 10 µM (MDA-MB-231 [3])
COC(=O)[C@@H]1Cc2c([nH]c3ccccc23)[C@@H](c2ccc(Cl)c(Cl)c2)N1		24%		48%
CCN1C(=O)[C@@H]2Cc3c([nH]c4ccccc34)[C@@H](c3ccc(Cl)c(Cl)c3)N2C1=O	6.52	90%		18%
COC(=O)[C@@H]1Cc2c([nH]c3ccccc23)[C@@H](c2ccc(Cl)cc2Cl)N1	6.24	82%		28%
COC(=O)[C@@H]1Cc2c([nH]c3ccccc23)[C@H](c2c(Cl)cccc2Cl)N1C(=O)CCl	6.14	67%		30%
COC(=O)[C@@H]1Cc2c([nH]c3ccccc23)[C@H](c2ccc(Cl)cc2Cl)N1		55%		50%
COC(=O)[C@H]1Cc2c([nH]c3ccccc23)[C@@H](c2c(Cl)cccc2Cl)N1C(=O)CCl		27%		15%
COC(=O)[C@H]1Cc2c([nH]c3ccccc23)[C@H](c2ccc(Cl)cc2Cl)N1C(=O)CCl		25%	7.15	
COC(=O)[C@H]1Cc2c([nH]c3ccccc23)[C@@H](c2ccc(Cl)cc2Cl)N1C(=O)CCl	5.64	66%	6.25	
CCN1C(=O)[C@H]2Cc3c([nH]c4ccccc34)[C@H](c3ccc(Cl)c(Cl)c3)N2C1=O	5.54			
COC(=O)[C@H]1Cc2c([nH]c3ccccc23)[C@H](c2ccc(Cl)cc2Cl)N1		40%	5.17	78%
COC(=O)[C@@H]1Cc2c([nH]c3ccccc23)[C@H](c2ccc(Cl)c(Cl)c2)N1		18%	5.16	62%
COC(=O)[C@@H]1Cc2c([nH]c3ccccc23)[C@H](c2ccc(Cl)c(Cl)c2)N1C(=O)CCl		20%		43%
COC(=O)[C@H]1Cc2c([nH]c3ccccc23)[C@@H](c2c(Cl)cccc2Cl)N1		25%		
COC(=O)[C@@H]1Cc2c([nH]c3ccccc23)[C@@H](c2ccc(Cl)cc2Cl)N1C(=O)CCl		38%	5.91	98%
COC(=O)[C@@H]1Cc2c([nH]c3ccccc23)[C@H](c2ccc(Cl)cc2Cl)N1C(=O)CCl	6.42	99%		55%
COC(=O)[C@H]1Cc2c([nH]c3ccccc23)[C@@H](c2ccc(Cl)c(Cl)c2)N1	5.79	78%		43%
COC(=O)[C@@H]1Cc2c([nH]c3ccccc23)[C@H](c2c(Cl)cccc2Cl)N1		15%		52%
COC(=O)[C@H]1Cc2c([nH]c3ccccc23)[C@H](c2ccc(Cl)c(Cl)c2)N1		50%	5.34	100%
CCN1C(=O)[C@@H]2Cc3c([nH]c4ccccc34)[C@H](c3ccc(Cl)c(Cl)c3)N2C1=O	5.06		5.32	
COC(=O)[C@H]1Cc2c([nH]c3ccccc23)[C@@H](c2ccc(Cl)c(Cl)c2)N1C(=O)CCl		40%		
COC(=O)[C@H]1Cc2c([nH]c3ccccc23)[C@H](c2ccc(Cl)c(Cl)c2)N1C(=O)CCl		30%		50%
COC(=O)[C@@H]1Cc2c([nH]c3ccccc23)[C@@H](c2ccc(Cl)c(Cl)c2)N1C(=O)CCl		40%		55%
CCN1C(=O)[C@H]2Cc3c([nH]c4ccccc34)[C@@H](c3ccc(Cl)c(Cl)c3)N2C1=O	6.82	95%		50%
COC(=O)[C@H]1Cc2c([nH]c3ccccc23)[C@@H](c2ccc(Cl)cc2Cl)N1	5.14	65%		29%

— ChEMBL document CHEMBL1649422, “Synthesis and molecular modeling of novel tetrahydro-β-carboline derivatives with phosphodiesterase 5 inhibitory and anticancer properties” (J Med Chem, 2011)
